Drawing on ChEMBL document CHEMBL1145520, “RAS-RAF-MEK-dependent oxidative cell death involving voltage-dependent anion channels” (Nature, 2007), this text covers Activity for one molecule.

For one assay, the system named is HL-60. The experiment in a line: Induction of cell death in human HL60 cells. It counts as functional.
In the next assay the test system is BJ. The experiment in a line: Induction of PARP1 cleavage in human BJ cells expressing TERT, LT, ST and RAS G12V mutant genes cells after 14 hrs. It counts as functional, cell-based. In outline:
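BJ-TERT/LT/ST/RASV12 cells (3 × 10^6 per dish) were incubated overnight at 37 °C, 5% CO2, then given erastin for 6–26 h. Untreated cells and staurosporine (6 h) or camptothecin (18 h) served as comparators. Full-length and cleaved PARP1 were detected by western blot.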

The source made the active and inactive calls. The calls are words filed in the database; no cut-off is given here.

The molecule `CCOc1ccccc1-n1c(C(C)N2CCN(C(=O)COc3ccc(Cl)cc3)CC2)nc2ccccc2c1=O` (configuration not stated) [ERASTIN] displayed an Activity in the assay with HL-60 of 0%. Further, the result in the assay with BJ was inactive.
